Here are results for 13 compounds from ChEMBL document CHEMBL5223087, “First-in-Class Cyclic Temporin L Analogue: Design, Synthesis, and Antimicrobial Assessment” (J Med Chem, 2021).

One series has as its system Staphylococcus aureus. Briefly: Antimicrobial activity against Staphylococcus aureus ATCC 25923 assessed as reduction in bacterial growth incubated for 16 to 18 hrs by microdilution susceptibility test. Particulars: time 16-18 hrs. In kind it is functional. In outline: (§1)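 Broth microdilution in Mueller–Hinton broth. Mid-log bacteria at 1 × 10⁶ CFU/mL final, peptide twofold serial dilutions 100 to 0.78 μM final. Incubated 16–18 h at 37 °C. MIC taken as the lowest concentration giving total (100%) growth inhibition.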
(In general: Dilution methods test growth across graded concentrations, often in twofold steps.)

Series [1] concerns Staphylococcus epidermidis. Briefly: Antimicrobial activity against Staphylococcus epidermidis ATCC 12228 assessed as reduction in bacterial growth incubated for 16 to 18 hrs by microdilution susceptibility test. Particulars: time 16-18 hrs. In kind it is functional. The method, boiled down:
as §1

In another series the test system is Priestia megaterium. Briefly: Antimicrobial activity against Bacillus megaterium Bm11 assessed as reduction in bacterial growth incubated for 16 to 18 hrs by microdilution susceptibility test. In kind it is functional. Particulars: time 16-18 hrs. In outline: as §1
The subject of the next series is Escherichia coli. The experiment in a line: Antimicrobial activity against Escherichia coli ATCC 25922 assessed as reduction in bacterial growth incubated for 16 to 18 hrs by microdilution susceptibility test. Particulars: time 16-18 hrs. In kind it is functional. In outline: as §1
Another series relates to Pseudomonas aeruginosa. The experiment in a line: Antimicrobial activity against Pseudomonas aeruginosa ATCC 27853 assessed as reduction in bacterial growth incubated for 16 to 18 hrs by microdilution susceptibility test. In kind it is functional. The note with it: time 16-18 hrs. The method, boiled down:
as §1

The test system of the next series is Acinetobacter baumannii. The experiment in a line: Antimicrobial activity against Acinetobacter baumannii ATCC 19606 assessed as reduction in bacterial growth incubated for 16 to 18 hrs by microdilution susceptibility test. It counts as functional. The note with it: time 16-18 hrs. In outline: as §1
In series [2] the test system is HaCaT. Briefly: Cytotoxicity against human HaCaT cells assessed as reduction in cell viability at 25 uM measured after 2 hrs by MTT assay. It counts as toxicity, cell-based. In outline:
(§2)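 HaCaT keratinocytes seeded at 4 × 10⁴/well in DMEM with 4 mM glutamine and 2% FBS, no antibiotics, overnight at 37 °C, 5% CO2. Medium replaced with peptide-containing DMEMg for 2 or 24 h. MTT 0.5 mg/mL in Hank's buffer 4 h, formazan dissolved in acidified isopropanol, A570. Viability as % of untreated cells; mean of three independent experiments ± SEM.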

Series [3] concerns HaCaT. Briefly: Cytotoxicity against human HaCaT cells assessed as reduction in cell viability at 50 uM measured after 2 hrs by MTT assay. It counts as toxicity, cell-based. The method, boiled down:
as §2
A general note: Tetrazolium assays rely on reduction of a dye to a coloured formazan, in cell work by metabolically active cells.

Series [4] has as its system HaCaT. Briefly: Cytotoxicity against human HaCaT cells assessed as reduction in cell viability at 50 uM measured after 24 hrs by MTT assay. It counts as toxicity, cell-based. In outline: as §2

SMILES strings stand for the structures. Values after ≈ are worked out from the molar mass of the structure shown. Bridge positions count the residues as written; N and C are the ends. Square brackets hold non-standard residues; d marks the D form. Triazole bridges read from a SMILES are 1,4-linked. Peptide text beside a SMILES is read from it. dLys(N3) = [N-]=[N+]=NCCCC[C@@H](N)C(=O)O; Lys(N3) = [N-]=[N+]=NCCCC[C@H](N)C(=O)O; Pra = C#CC[C@H](N)C(=O)O

As for `CCC(C)[C@H](NC(=O)[C@H](CCCNC(=N)N)NC(=O)[C@]1(C)CCC/C=C/CCC[C@](C)(NC(=O)[C@H](Cc2ccccc2)NC(=O)[C@H](Cc2c[nH]c3ccccc23)NC(=O)[C@@H]2CCCN2C(=O)[C@@H](NC(=O)[C@@H](N)Cc2ccccc2)C(C)C)C(=O)N[C@@H](CCCCN)C(=O)N[C@@H](Cc2ccccc2)C(=O)N[C@H](CC(C)C)C(=O)N1)C(=O)N[C@@H](CC(C)C)C(N)=O` (some centres undefined), the MIC is greater than 100 µM in the series on Staphylococcus aureus; greater than 100 µM in [1]; 100 µM (≈ 172 µg/mL) in the series with Priestia megaterium; greater than 100 µM in the series with Escherichia coli; greater than 100 µM in the series with Pseudomonas aeruginosa; greater than 100 µM with Acinetobacter baumannii.
Take `CC[C@H](C)[C@@H]1NC(=O)[C@H](CCCNC(=N)N)NC(=O)CNC(=O)[C@H](NC(=O)[C@H](Cc2ccccc2)NC(=O)[C@H](CCCCN)NC(=O)[C@H](CO)NC(=O)[C@H](Cc2ccccc2)NC(=O)[C@H](Cc2c[nH]c3ccccc23)NC(=O)[C@@H]2CCCN2C(=O)[C@@H](NC(=O)[C@@H](N)Cc2ccccc2)C(C)C)CCCCNC(=O)CC[C@@H](C(N)=O)NC1=O`: the MIC (in the series on Staphylococcus aureus; in series [1]; with Escherichia coli; in the series with Pseudomonas aeruginosa; in the series with Acinetobacter baumannii) was greater than 100 µM each time.
Consider `CC[C@H](C)[C@H](NC(=O)[C@H](CCCNC(=N)N)NC(=O)CNC(=O)[C@@H](CC(C)C)NC(=O)[C@@H]1CCC(=O)NCCCC[C@H](NC(=O)[C@@H]2CCCN2C(=O)[C@@H](NC(=O)[C@@H](N)Cc2ccccc2)C(C)C)C(=O)N[C@@H](Cc2ccccc2)C(=O)N[C@@H](CO)C(=O)N[C@@H](CCCCN)C(=O)N1)C(=O)N[C@@H](CC(C)C)C(N)=O` (H-FVPKFSKE[dL]GRIL-NH2; lactam 4-8), for which the MIC (in the series with Staphylococcus aureus; in series [1]; in the series on Priestia megaterium; in the series on Escherichia coli; with Pseudomonas aeruginosa; with Acinetobacter baumannii) was greater than 100 µM throughout.
As for `CC[C@H](C)[C@H](NC(=O)[C@H](CCCNC(=N)N)NC(=O)[C@@H]1CSSC[C@H](NC(=O)[C@H](Cc2ccccc2)NC(=O)[C@H](Cc2c[nH]c3ccccc23)NC(=O)[C@@H]2CCCN2C(=O)[C@@H](NC(=O)[C@@H](N)Cc2ccccc2)C(C)C)C(=O)N[C@@H](CCCCN)C(=O)N[C@@H](Cc2ccccc2)C(=O)N[C@H](CC(C)C)C(=O)N1)C(=O)N[C@@H](CC(C)C)C(N)=O` (H-FVPWFCKF[dL]CRIL-NH2; disulfide 6-10), the results for the minimal inhibitory concentration (MIC) in the series with Staphylococcus aureus and in the series with Pseudomonas aeruginosa were 100 µM (≈ 167 µg/mL) and greater than 100 µM, respectively.
With `CC[C@H](C)[C@H](NC(=O)[C@H](CCCNC(=N)N)NC(=O)[C@@H]1CCCCNC(=O)CC[C@H](NC(=O)[C@H](Cc2ccccc2)NC(=O)[C@H](Cc2c[nH]c3ccccc23)NC(=O)[C@@H]2CCCN2C(=O)[C@@H](NC(=O)[C@@H](N)Cc2ccccc2)C(C)C)C(=O)N[C@@H](CCCCN)C(=O)N[C@@H](Cc2ccccc2)C(=O)N[C@H](CC(C)C)C(=O)N1)C(=O)N[C@@H](CC(C)C)C(N)=O` (H-FVPWFEKF[dL]KRIL-NH2; lactam 6-10), the MIC with Escherichia coli is 25 µM (≈ 42.6 µg/mL); in the series on Pseudomonas aeruginosa, greater than 100 µM. Besides, the Activity in the series with HaCaT [2] is 60%; in the series with HaCaT [3], less than 40%; in the series with HaCaT [4], less than 20%.
In the case of `CC[C@H](C)[C@@H]1NC(=O)[C@H](CCCNC(=N)N)NC(=O)CNC(=O)[C@@H](CC(C)C)NC(=O)[C@H](Cc2ccccc2)NC(=O)[C@H](CCCCN)NC(=O)[C@@H](NC(=O)[C@H](Cc2ccccc2)NC(=O)[C@H](Cc2c[nH]c3ccccc23)NC(=O)[C@@H]2CCCN2C(=O)[C@@H](NC(=O)[C@@H](N)Cc2ccccc2)C(C)C)CCCCNC(=O)CC[C@@H](C(N)=O)NC1=O` (H-FVPWFKKF[dL]GRIE-NH2; lactam 6-13), the MIC (with Staphylococcus aureus; in [1]; in the series on Escherichia coli; with Pseudomonas aeruginosa; in the series on Acinetobacter baumannii) was greater than 100 µM throughout.
`CC(C)C[C@H](NC(=O)[C@@H]1CCC(=O)NCCCC[C@H](NC(=O)[C@H](CCCCN)NC(=O)[C@H](CO)NC(=O)[C@H](Cc2ccccc2)NC(=O)[C@H](Cc2c[nH]c3ccccc23)NC(=O)[C@@H]2CCCN2C(=O)[C@@H](NC(=O)[C@@H](N)Cc2ccccc2)C(C)C)C(=O)N[C@H](CC(C)C)C(=O)NCC(=O)N[C@@H](CCCNC(=N)N)C(=O)N1)C(N)=O` (H-FVPWFSKK[dL]GREL-NH2; lactam 8-12): the MIC (in the series on Staphylococcus aureus; in [1]; in the series on Escherichia coli; with Pseudomonas aeruginosa; in the series with Acinetobacter baumannii) was greater than 100 µM throughout.
For the compound `CC(C)C[C@H](NC(=O)[C@@H]1CCCCn2cc(nn2)C[C@H](NC(=O)[C@H](CCCCN)NC(=O)[C@H](CO)NC(=O)[C@H](Cc2ccccc2)NC(=O)[C@H](Cc2c[nH]c3ccccc23)NC(=O)[C@@H]2CCCN2C(=O)[C@@H](NC(=O)[C@@H](N)Cc2ccccc2)C(C)C)C(=O)N[C@H](CC(C)C)C(=O)NCC(=O)N[C@@H](CCCNC(=N)N)C(=O)N1)C(N)=O` (H-FVPWFSK[Pra][dL]GR[Lys(N3)]L-NH2; triazole 8-12), the MIC (with Staphylococcus aureus; in [1]; with Pseudomonas aeruginosa) was greater than 100 µM in each case.
Regarding `CC[C@H](C)[C@@H]1NC(=O)[C@H](CCCNC(=N)N)NC(=O)CNC(=O)[C@@H](CC(C)C)NC(=O)[C@H](Cc2ccccc2)NC(=O)[C@H](CCCCN)NC(=O)[C@@H](NC(=O)[C@H](Cc2ccccc2)NC(=O)[C@H](Cc2c[nH]c3ccccc23)NC(=O)[C@@H]2CCCN2C(=O)[C@@H](NC(=O)[C@@H](N)Cc2ccccc2)C(C)C)Cc2cn(nn2)CCCC[C@@H](C(N)=O)NC1=O` (H-FVPWF[Pra]KF[dL]GRI[Lys(N3)]-NH2; triazole 6-13), the MIC (in the series with Staphylococcus aureus; in series [1]; with Escherichia coli; in the series on Pseudomonas aeruginosa; with Acinetobacter baumannii) was greater than 100 µM each time.
In the case of `CC[C@H](C)[C@H](NC(=O)[C@H](CCCNC(=N)N)NC(=O)CNC(=O)[C@H]1CCC(=O)NCCCC[C@H](NC(=O)[C@H](Cc2c[nH]c3ccccc23)NC(=O)[C@@H]2CCCN2C(=O)[C@@H](NC(=O)[C@@H](N)Cc2ccccc2)C(C)C)C(=O)N[C@@H](CO)C(=O)N[C@@H](CCCCN)C(=O)N[C@@H](Cc2ccccc2)C(=O)N1)C(=O)N[C@@H](CC(C)C)C(N)=O` (H-FVPWKSKF[dE]GRIL-NH2; lactam 5-9), the MIC in the series with Staphylococcus aureus was greater than 100 µM; in series [1] it was greater than 100 µM; with Priestia megaterium, 100 µM (≈ 159 µg/mL); with Escherichia coli, greater than 100 µM; in the series on Pseudomonas aeruginosa, greater than 100 µM; in the series with Acinetobacter baumannii, greater than 100 µM.
On to `CC(C)C[C@H](NC(=O)[C@@H]1CCC(=O)NCCCC[C@H](NC(=O)[C@H](Cc2c[nH]c3ccccc23)NC(=O)[C@@H]2CCCN2C(=O)[C@@H](NC(=O)[C@@H](N)Cc2ccccc2)C(C)C)C(=O)N[C@@H](CO)C(=O)N[C@@H](CCCCN)C(=O)N[C@@H](Cc2ccccc2)C(=O)N[C@H](CC(C)C)C(=O)NCC(=O)N[C@@H](CCCNC(=N)N)C(=O)N1)C(N)=O` (H-FVPWKSKF[dL]GREL-NH2; lactam 5-12), for which the MIC in the series with Staphylococcus aureus is greater than 100 µM; in [1], greater than 100 µM; in the series with Priestia megaterium, 100 µM (≈ 159 µg/mL); with Escherichia coli, greater than 100 µM; in the series with Pseudomonas aeruginosa, greater than 100 µM; in the series on Acinetobacter baumannii, greater than 100 µM.
`CC[C@H](C)[C@H](NC(=O)[C@H](CCCNC(=N)N)NC(=O)CNC(=O)[C@H]1CCCCn2cc(nn2)C[C@H](NC(=O)[C@H](Cc2c[nH]c3ccccc23)NC(=O)[C@@H]2CCCN2C(=O)[C@@H](NC(=O)[C@@H](N)Cc2ccccc2)C(C)C)C(=O)N[C@@H](CO)C(=O)N[C@@H](CCCCN)C(=O)N[C@@H](Cc2ccccc2)C(=O)N1)C(=O)N[C@@H](CC(C)C)C(N)=O` (H-FVPW[Pra]SKF[dLys(N3)]GRIL-NH2; triazole 5-9): the MIC was greater than 100 µM in the series with Staphylococcus aureus; greater than 100 µM in [1]; 100 µM (≈ 160 µg/mL) with Escherichia coli; greater than 100 µM in the series on Pseudomonas aeruginosa; 100 µM (≈ 160 µg/mL) with Acinetobacter baumannii.
`CC[C@H](C)[C@H](NC(=O)[C@H](CCCNC(=N)N)NC(=O)CNC(=O)[C@@H](CC(C)C)NC(=O)[C@@H]1CCCCn2cc(nn2)C[C@H](NC(=O)[C@@H]2CCCN2C(=O)[C@@H](NC(=O)[C@@H](N)Cc2ccccc2)C(C)C)C(=O)N[C@@H](Cc2ccccc2)C(=O)N[C@@H](CO)C(=O)N[C@@H](CCCCN)C(=O)N1)C(=O)N[C@@H](CC(C)C)C(N)=O` (H-FVP[Pra]FSK[Lys(N3)][dL]GRIL-NH2; triazole 4-8): the MIC (in the series with Staphylococcus aureus; in [1]; in the series on Escherichia coli; with Pseudomonas aeruginosa; in the series on Acinetobacter baumannii) was greater than 100 µM throughout.

One may read the MIC as the lowest concentration found to suppress growth.
